# Screens deposited in PubChem by several laboratories.
# HTRA1 inh – HTRA1 (human) protease inhibition. 340,000 compounds, 0.5% hits. recombinant HTRA1, FP-rhodamine activity-based probe, fluorescence polarization. inhibition, % at 5.96 µM; in the data active = inhibition above about 36%
# ABHD4 inh – ABHD4 (mouse) inhibition, primary FP screen | inhibition, % at 8.92 µM | purified mABHD4, FP-Rh probe fluorescence polarization | 370,000 compounds, 0.54% hits | Q8VD66;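 active = inhibition exceeding the mean over every tested compound plus 3 SD, cut at about 30% in these data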
#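 Assay system: mABHD4 protein; medium: HEPES pH 7.0, NaCl, Pluronic buffer; dosing: 8.92 µM, single dose; schedule: 45 min + 60 min at 25 °C; signal: FP readout, ex 525 nm / em 598 nm; read-out: normalized percent inhibition of probe labeling; repeats: single replicate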
# TCR CD3 inh – human TCR-CD3 binding inhibition | TAMRA-labeled TCR probe fluorescence, biochemical | inhibition, % at 9.4 µM | 360,000 compounds, 0.37% hits | AID 651800; in the data active = inhibition above about 19%;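 note: recombinant mutant TCR 2C K166C tagged with TAMRA read by polarization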
# SIAE inh – inhibitors of human sialic acid acetylesterase SIAE. SIAE FP-Rh probe binding, fluorescence polarization. Q9HAT2. 370,000 compounds, 0.69% hits. inhibition, % at 9.66 µM;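 active = inhibition above a cutoff: mean of compounds within the control limits plus 3 SD of those, cut at about 17% in these data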
# Target sequence (Q9HAT2 whole entry, looked up): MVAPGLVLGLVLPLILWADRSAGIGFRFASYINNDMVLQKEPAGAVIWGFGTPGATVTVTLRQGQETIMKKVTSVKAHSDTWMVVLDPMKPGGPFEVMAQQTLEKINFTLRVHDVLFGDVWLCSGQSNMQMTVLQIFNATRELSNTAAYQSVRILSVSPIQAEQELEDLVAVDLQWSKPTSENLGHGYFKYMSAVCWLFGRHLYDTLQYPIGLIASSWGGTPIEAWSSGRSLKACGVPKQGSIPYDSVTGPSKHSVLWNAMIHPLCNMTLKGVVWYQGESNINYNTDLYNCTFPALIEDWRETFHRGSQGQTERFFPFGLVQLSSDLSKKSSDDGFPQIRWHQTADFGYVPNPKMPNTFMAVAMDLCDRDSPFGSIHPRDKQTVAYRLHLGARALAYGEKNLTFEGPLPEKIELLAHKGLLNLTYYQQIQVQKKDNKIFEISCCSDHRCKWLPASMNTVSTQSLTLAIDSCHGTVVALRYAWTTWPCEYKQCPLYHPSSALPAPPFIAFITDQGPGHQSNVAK
# ARNT TACC3 PPI – ARNT/TACC3 interaction disruption; AlphaScreen His-ARNT PAS-B/GST-TACC3 binding, luminescence; TACC3 fragment carries E629A point mutation; Q9Y6A5; AID 623870; 390,000 compounds, 0.66% hits; inhibition, % at 9.99 µM;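 active = mean inhibition of replicates at least 50% and at least half of replicates each reaching 50%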
# HTRA1 conf – confirmation of human HTRA1 inhibitors | shares compounds with HTRA1 inh | recombinant HTRA1, FP-rhodamine activity-based probe, fluorescence polarization | inhibition, % at 5.96 µM | 1,600 compounds, 66% hits | AID 540248;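 active = mean inhibition over three repeats above a set limit taken from the earlier primary screen, cut at about 37% in these data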;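 note: inhibitors block probe binding so polarization drops and inhibition rises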
# Numbers stand for hits; . = inactive; / = no result given; + = active, no number. In the library only some 1.8% were active in any assay of this set; here they are far more common.
SMILES,HTRA1 inh,ABHD4 inh,TCR CD3 inh,SIAE inh,ARNT TACC3 PPI,HTRA1 conf
O=C(N/N=C/c1c[nH]c2ccccc12)c1ccc(O)c(O)c1,53.0,.,.,.,.,82.4
CCN(CC)S(=O)(=O)c1ccc(N/N=C(\C)c2ccncc2)nc1,.,.,.,.,.,/
Cc1nnc(SCC(=O)N(CC(C)C)C2CCS(=O)(=O)C2)s1 (stereo unspecified),.,.,.,.,.,/
COc1ccc2[nH]c(O)c(N=NC(=O)c3ccc(NS(=O)(=O)c4cccs4)cc3)c2c1,45,.,.,.,.,.
c1ccc2cc(-c3cc4ccccn4c3)ccc2c1,39.4,.,.,.,.,.
Cc1ccc(Cn2c(=N)c(C(=O)NCc3ccco3)cc3c(=O)n4ccccc4nc32)cc1,41.6,.,.,.,.,.
COCCN=c1scc(-c2cccs2)n1/N=C/c1ccc(O)c(O)c1O,79,55,.,.,64,67
CCOc1ccc(/C=C/C(=O)c2cc(Br)ccc(=O)c2O)cc1,51,.,.,.,.,44
O=C(CNC(=O)c1cccs1)N/N=C/c1ccc(Cl)cc1,.,.,.,.,.,/
O=C(N/N=C1/CCSC1)c1cc(Br)ccc1O,45,.,.,.,.,.
CCC(=O)Nc1ccc2c(c1)C(=O)N(C)C[C@H](OC)[C@H](C)CN(C(=O)c1ccc(F)cc1)[C@@H](C)CO2,/,/,/,/,.,/
CNC(=O)C[C@@H]1CC[C@H]2[C@H](COc3ccc(NC(=O)c4cccc(F)c4)cc3C(=O)N2C)O1,/,/,/,/,.,/
O=S1(=O)Nc2c(ccc3cccnc23)-c2ccccc21,36,/,/,/,69,.
Cc1cc(NS(=O)(=O)c2ccc(Nc3nc(-c4ccc(C)c(C)c4)cs3)cc2)no1,.,.,.,.,.,/
O=C(CN1C(=O)S/C(=C\c2ccc(O)c([N+](=O)[O-])c2)C1=O)Nc1ccc(N2CCOCC2)cc1,.,.,.,.,.,/
COCCN1C=C2C(=O)C(C)(OC(=O)CCC(=O)OC)C(=O)C(Br)=C2C=C1c1ccc(OC)cc1 (stereo unspecified),.,/,/,/,.,/
O=C(N/N=C/c1sc(N2CCOCC2)nc1-c1ccccc1)c1cccc(S(=O)(=O)N2CCOCC2)c1,44.9,.,.,.,.,119.0
O=C1C(NS(=O)(=O)c2ccc(Br)cc2)=C(N2CCCCC2)C(=O)c2ccccc21,.,.,.,.,.,/
COC(=O)CCC(=O)OC1(C)C(=O)C2=CN(C3CCCC3)C(c3ccc(OC)cc3)=CC2=C(Br)C1=O (stereo unspecified),61.0,.,.,.,.,52.4
CCOc1ccc2nc3cc(N=Nc4ccc(N)nc4N)ccc3c(N)c2c1,46.9,/,/,/,.,69.9
COc1ccc(C=NNc2nc3ccccc3s2)cc1,.,.,.,.,.,/
Cc1cc(N=Nc2ccc(C)c(N=Nc3cc(C)c(N)cc3N)c2)c(N)cc1N,77,.,.,.,.,74
CC(=O)N1CCN(c2ccc(NCc3ccc(-c4ccc(Br)cc4)o3)cc2)CC1,43.8,.,.,.,.,.
Oc1ccc(N=Cc2ccc(-c3cccs3)s2)cc1,62,86,43,45,.,.
O=C(NCC[C@H]1CC[C@H](NC(=O)Nc2cc(F)ccc2F)[C@H](CO)O1)Nc1ccc(Cl)cc1,/,/,/,/,.,/
SMILES,HTRA1 inh,ABHD4 inh,TCR CD3 inh,SIAE inh,ARNT TACC3 PPI,HTRA1 conf
COCc1cn(CC[C@H]2CC[C@@H](NC(=O)c3ccncc3)[C@@H](CO)O2)nn1,/,/,/,/,.,/
CCc1ccc(C(=O)/C=C2\Sc3ccccc3NC2=O)cc1,59.5,.,.,.,.,93.4
COC(=O)CCCC1=CC2=CC(=O)C(C)(OC(=O)c3cccs3)C(=O)C2=CN1CCc1c[nH]c2ccccc12 (stereo unspecified),.,.,.,.,.,/
COc1ccc(COCC23N=C4SCc5ccccc5CN4[C@H](c4ccccc4O2)[C@H]3CO)cc1,/,/,/,/,.,/
Cc1ccc(S(=O)(=O)NC(=O)Nc2ccc(N(C)C)cc2)cc1,44,.,.,.,.,45
Cc1ccc(S(=O)(=O)N[C@@H]2CC[C@@H](CCNC(=O)c3ccc4c(c3)OCO4)O[C@@H]2CO)cc1,/,/,/,/,.,/
CCC(=O)N[C@H]1CC[C@H](CC(=O)NCc2ccc(OC)cc2)O[C@H]1CO,/,/,/,/,.,/
COc1ccc(-n2c(C)cc(-c3csc(N)n3)c2C)cc1,39,.,.,.,.,.
O=C(O)C1=C2C(=O)Nc3cccc(c32)C2(C1)C(=O)Nc1ccccc12 (stereo unspecified),37,33,.,.,/,.
O=C1/C(=C\c2cccc(O)c2O)SC(=S)N1Cc1ccccc1,54,.,.,.,.,65
O=C(CCN1CCCCC1)N[C@@H]1CC[C@H](CCNS(=O)(=O)c2ccc(Cl)cc2)O[C@H]1CO,/,/,/,/,.,/
CCCNC(=O)N[C@@H]1CC[C@@H](CC(=O)N2CCN(C)CC2)O[C@H]1CO,/,/,/,/,.,/
CCCOc1ccc(N)cc1N,55.5,.,.,.,.,.
CO[C@H]1CC[C@H]2CCOc3c(C#N)cccc3C(=O)N(C)[C@H](C)C(=O)N(C)C[C@H]1O2,/,/,/,/,.,/
O=C(Nc1ccc2nc(-c3ccco3)c(-c3ccco3)nc2c1)N1CCN(c2ccccn2)CC1,43,30,34,22,.,.
Nc1cc(N)c(OCC(F)(F)F)cc1OCC(F)(F)F,47.9,/,/,/,.,.
C[C@H](CO)N1C[C@H](C)[C@@H](CN(C)C)Oc2ccc(NC(=O)NC3CCCCC3)cc2C1=O,/,/,/,/,.,/
CCCCc1c(-c2ccccc2OC)ncn1C1CCCC1,/,.,.,.,/,/
CCCCC(CC)CN=C(N)NC(N)=NCCCCCCN=C(N)NC(N)=NCC(CC)CCCC (stereo unspecified),55.4,/,/,/,.,93.2
O=C(N[C@H]1CC[C@H](CCNS(=O)(=O)c2ccc(Cl)cc2)O[C@H]1CO)c1cccc(F)c1,/,/,/,/,.,/
C[C@@H]1CCCCO[C@@H](CN(C)S(C)(=O)=O)[C@H](C)CN([C@@H](C)CO)C(=O)c2cc(N(C)C)ccc2O1,/,/,/,/,.,/
COc1ccc(S(=O)(=O)/N=C2\C=C(Nc3ccc(O)cc3)C(=O)c3ccccc32)cc1,83.7,75.5,.,40.3,.,+
Oc1cccc2ccc(/C=C/c3ccccc3Br)nc12,52,.,.,.,.,45
C[C@H]1CN([C@@H](C)CO)C(=O)c2cc(-c3cccc(C#N)c3)cnc2O[C@@H]1CN(C)C(=O)c1ccccn1,/,/,/,/,.,/
C=CCN1C=C2C(=O)C(C)(OC(=O)CCC(=O)OC)C(=O)C(Br)=C2C=C1c1ccc(OC)cc1 (stereo unspecified),63.4,/,/,/,.,43.3
C(=N\NC1=Nc2cccc3cccc1c23)/c1ccccn1,49,.,.,.,.,50
O=C(NCCCN1CCCCCC1)c1ccc(CS(=O)(=O)Cc2ccccc2F)o1,.,.,.,.,.,/
CC(=O)Nc1ccc(Nc2ccc3c4c(cc(=O)n3C)-c3ccccc3C(=O)c24)cc1,.,.,.,.,.,/
Cc1ccc(O)c(CNCCNCc2cc(C)ccc2O)c1,37.8,.,.,.,.,52.7
